Active and inactive are the calls of the source. The calls are words filed in the database; no cut-off is given here.
Legend:
[1] = target: T1, Peroxisome proliferator-activated receptor (Homo sapiens) (UniProt P37231+Q07869+Q03181); assay: Agonist activity at PPAR in human myotubes assessed as CD36 mRNA expression at 30 uM after 96 hrs by qPCR analysis relative to control
Method in brief: (§1)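 Myotubes from satellite cells of abdominal muscle biopsies of healthy donors, differentiated 7 days, then exposed 96 h to test lipids (30 μM) vs DMSO 0.1%. Total RNA isolated (RIN ≥7), reverse transcribed, real-time PCR with gene-specific primers; expression expressed relative to DMSO control.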

[2] = Effect on fatty acid composition in human myotubes assessed as intracellular PUFA n-6 level at 10 uM after 96 hrs (Rvb= 11.46%); type: functional
Method in brief: (§2)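 Differentiated human myotubes (7 days) treated 96 h with 10 or 30 μM compound or DMSO 0.1% (two controls). Cells washed, harvested, lipids extracted and methylated (methanol, sulfuric acid, 90 °C, 1 h); FA methyl esters quantified by GC with C21:0 internal standard, peaks confirmed by standards and GC/MS; values as mol % of intracellular fatty acids.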

[3] = target: T1, Peroxisome proliferator-activated receptor (Homo sapiens); assay: Agonist activity at PPAR in human myotubes assessed as CPT1A mRNA expression at 30 uM after 96 hrs by qPCR analysis relative to control; method in brief: as §1
[4] = Effect on total fatty acid level in human myotubes assessed as per mg of protein at 10 to 30 uM; type: ADME
[5] = Effect on fatty acid composition in human myotubes assessed as intracellular SFA level at 10 uM after 96 hrs (Rvb= 31.41%); type: functional; method in brief: as §2
[6] = Effect on protein level in human myotubes at 10 to 30 uM; type: ADME
[7] = Effect on fatty acid composition in human myotubes assessed as intracellular dTTA level at 10 uM after 96 hrs; type: functional; method in brief: as §2
[8] = Effect on fatty acid composition in human myotubes assessed as intracellular PUFA n-3 level at 30 uM after 96 hrs (Rvb= 5.16%); type: functional; method in brief: as §2
[9] = Effect on fatty acid composition in human myotubes assessed as intracellular MUFA level at 30 uM after 96 hrs (Rvb= 49.95%); type: functional; method in brief: as §2
[10] = Effect on fatty acid composition in human myotubes assessed as change in intracellular SFA level at 30 uM after 96 hrs relative to DMSO control; type: functional; method in brief: as §2
[11] = Effect on fatty acid composition in human myotubes assessed as intracellular PUFA n-6 level at 30 uM after 96 hrs (Rvb= 11.46%); type: functional; method in brief: as §2
[12] = Effect on fatty acid composition in human myotubes assessed as intracellular MUFA level at 10 uM after 96 hrs (Rvb= 49.95%); type: functional; method in brief: as §2
[13] = Effect on fatty acid composition in human myotubes assessed as intracellular PUFA n-3 level at 10 uM after 96 hrs (Rvb= 5.16%); type: functional; method in brief: as §2
[14] = Effect on fatty acid composition in human myotubes assessed as intracellular PUFA n-9 level at 30 uM after 96 hrs (Rvb= 1.89%); type: functional; method in brief: as §2
[15] = species: Homo sapiens; assay: Effect on intracellular [14C]oleic acid uptake in human myotubes at 10 to 30 uM preincubated for 96 hrs followed by substrate addition incubated for 4 hrs by liquid scintillation analysis; type: functional, cell-based
Method in brief: (§3)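 Myotubes differentiated 7 days were pretreated 96 h with 10 or 30 μM compound, 10 nM GW501516 or DMSO 0.1%, then given [1-14C]oleic acid (0.5 μCi/mL, 100 μM) in DPBS with HEPES 10 mM and L-carnitine 1 mM, 4 h at 37 °C. Trapped CO2 and cell-associated label counted by scintillation; uptake = CO2 + CA; Bradford protein; % of DMSO basal; n = 8–15.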

[16] = Effect on fatty acid composition in human myotubes assessed as intracellular PUFA n-9 level at 10 uM after 96 hrs (Rvb= 1.89%); type: functional; method in brief: as §2
[17] = Effect on fatty acid composition in human myotubes assessed as change in intracellular SFA level at 10 uM after 96 hrs relative to DMSO control; type: functional; method in brief: as §2
[18] = Effect on fatty acid composition in human myotubes assessed as intracellular TTA level at 30 uM after 96 hrs; type: functional; method in brief: as §2
[19] = Effect on fatty acid composition in human myotubes assessed as intracellular SFA level at 30 uM after 96 hrs (Rvb= 31.41%); type: functional; method in brief: as §2
[20] = target: T1, Peroxisome proliferator-activated receptor (Homo sapiens); assay: Agonist activity at PPAR in human myotubes assessed as FABP3 mRNA expression at 30 uM after 96 hrs by qPCR analysis relative to control; method in brief: as §1
[21] = target: T1, Peroxisome proliferator-activated receptor (Homo sapiens); assay: Agonist activity at PPAR in human myotubes assessed as ANGPTL4 mRNA expression at 30 uM after 96 hrs by qPCR analysis relative to control; method in brief: as §1
[22] = Effect on fatty acid composition in human myotubes assessed as intracellular dTTA level at 30 uM after 96 hrs; type: functional; method in brief: as §2
[23] = Effect on fatty acid composition in human myotubes assessed as change in intracellular MUFA level at 30 uM after 96 hrs relative to DMSO control; type: functional; method in brief: as §2
[24] = Effect on fatty acid composition in human myotubes assessed as change in intracellular MUFA level at 10 uM after 96 hrs relative to DMSO control; type: functional; method in brief: as §2
[25] = Effect on fatty acid composition in human myotubes assessed as intracellular TTA level at 10 uM after 96 hrs; type: functional; method in brief: as §2
[26] = Effect on fatty acid composition in human myotubes assessed as intracellular PUFA n-6 level at 10 uM after 96 hrs (Rvb= 13.41%); type: functional; method in brief: as §2
[27] = Effect on fatty acid composition in human myotubes assessed as intracellular PUFA n-6 level at 30 uM after 96 hrs (Rvb= 13.41%); type: functional; method in brief: as §2
[28] = Effect on fatty acid composition in human myotubes assessed as intracellular PUFA n-3 level at 30 uM after 96 hrs (Rvb= […]); type: functional; method in brief: as §2
[29] = Effect on fatty acid composition in human myotubes assessed as intracellular MUFA level at 30 uM after 96 hrs (Rvb= 41.04%); type: functional; method in brief: as §2
[30] = Effect on fatty acid composition in human myotubes assessed as intracellular PUFA n-9 level at 10 uM after 96 hrs (Rvb= 1.78%); type: functional; method in brief: as §2
[31] = Effect on fatty acid composition in human myotubes assessed as intracellular PUFA n-3 level at 10 uM after 96 hrs (Rvb= 7.47%); type: functional; method in brief: as §2
[32] = Effect on fatty acid composition in human myotubes assessed as intracellular SFA level at 10 uM after 96 hrs (Rvb= 36.16%); type: functional; method in brief: as §2
[33] = Effect on fatty acid composition in human myotubes assessed as intracellular MUFA level at 10 uM after 96 hrs (Rvb= 41.04%); type: functional; method in brief: as §2
[34] = species: Homo sapiens; assay: Induction of fatty acid oxidation in human myotubes using [14C]oleic acid as substrate preincubated for 96 hrs followed by substrate addition incubated for 4 hrs by liquid scintillation analysis; type: functional; method in brief: as §3
[35] = Effect on fatty acid composition in human myotubes assessed as intracellular PUFA n-9 level at 30 uM after 96 hrs (Rvb= 1.78%); type: functional; method in brief: as §2
[36] = Effect on fatty acid composition in human myotubes assessed as intracellular SFA level at 30 uM after 96 hrs (Rvb= 36.16%); type: functional; method in brief: as §2
[37] = Effect on fatty acid composition in human myotubes assessed as intracellular tTTA level at 10 uM after 96 hrs; type: functional; method in brief: as §2
[38] = Effect on fatty acid composition in human myotubes assessed as intracellular tTTA level at 30 uM after 96 hrs; type: functional; method in brief: as §2

For `CCCCCC/C=C\CCCCCCSCC(=O)OC[C@H](COP(=O)([O-])OCC[N+](C)(C)C)OC(=O)CSCCCCCC/C=C\CCCCCC`, the Activity [1] was “Active”, the Activity [2] was 11.29 mol% and the Activity [3] was “Active”. The Activity [4] was “Non-toxic”, the Activity [5] was 32.26 mol% and the Activity [6] was “Non-toxic”. The Activity [7] was 1.87 mol%, the Activity [8] was 4.63 mol% and the Activity [9] was 43.41 mol%. The Activity [10] was 4.5%, the Activity [11] was 11.45 mol% and the Activity [12] was 48.17 mol%. For the same molecule, the Activity [13] was 4.74 mol%, the Activity [14] was 1.42 mol% and the Activity [15] was “inactive”. It also gave an Activity [16] of 1.53 mol%, an Activity [17] of 2.7% and an Activity [18] of 0.4 mol%. The Activity [19] was 32.82 mol%, the Activity [20] was “Active” and the Activity [21] was “Active”. It also gave an Activity [22] of 6.08 mol%, an Activity [23] of -13.1% and an Activity [24] of -3.6%. The Activity [25] was 0.01 mol%.
`CCCCCCCCCCCCCCSCC(=O)OC[C@@H](O)COP(=O)([O-])OCC[N+](C)(C)C` showed an Activity [26] of 13.96 mol%, an Activity [27] of 13.2 mol% and an Activity [28] of 7.56 mol%. The Activity [4] was “Non-toxic”, the Activity [29] was 33.15 mol% and the Activity [6] was “Non-toxic”. For the same molecule, the Activity [30] was 2.21 mol%, the Activity [31] was 7.68 mol% and the Activity [7] was 0.76 mol%. The Activity [32] was 30.15 mol%, the Activity [33] was 37.12 mol% and the Activity [10] was -34.6%. The Activity [34] was “Dose-dependent effect”, the Activity [15] was “inactive” and the Activity [35] was 1.97 mol%. For the same molecule, the Activity [17] was -16.3%, the Activity [18] was 19.51 mol% and the Activity [22] was 0.91 mol%. The Activity [23] was -19.3%, the Activity [36] was 23.57 mol% and the Activity [24] was -9.6%. The Activity [25] was 7.99 mol%.
In the case of `CCCCCCCCCCCCCCSCC(=O)OC[C@@H](O)CO`, the Activity [26] is reported as 14.15 mol%, the Activity [27] is reported as 13.63 mol% and the Activity [1] is reported as “Active”. For the same molecule, the Activity [28] was 8.21 mol%, the Activity [3] was “Active” and the Activity [4] was “Non-toxic”. The Activity [29] was 33.11 mol%, the Activity [6] was “Non-toxic” and the Activity [30] was 1.81 mol%. For the same molecule, the Activity [31] was 8.42 mol%, the Activity [7] was 0.49 mol% and the Activity [32] was 29.36 mol%. For the same molecule, the Activity [33] was 38.46 mol%, the Activity [10] was -38.1% and the Activity [34] was “Dose-dependent effect”. For the same molecule, the Activity [15] was “inactive”, the Activity [35] was 1.68 mol% and the Activity [17] was -18.5%. For the same molecule, the Activity [18] was 20.04 mol%, the Activity [20] was “Active” and the Activity [21] was “Active”. The Activity [22] was 0.91 mol%, the Activity [23] was -19.4% and the Activity [36] was 22.3 mol%. For the same molecule, the Activity [24] was -6.4% and the Activity [25] was 7.17 mol%.
In the case of `CCCCCCC#CCCCCCCSCC(=O)O`, the Activity [26] is reported as 13.93 mol%, the Activity [27] is reported as 11.63 mol% and the Activity [1] is reported as “Active”. The Activity [28] was 7.09 mol%, the fold change (FC) [3] was < 10 and the Activity [4] was “Non-toxic”. For the same molecule, the Activity [29] was 32.32 mol%, the Activity [6] was “Non-toxic” and the Activity [30] was 1.32 mol%. It also gave an Activity [31] of 8.41 mol%, an Activity [32] of 38.85 mol% and an Activity [33] of 36.3 mol%. For the same molecule, the Activity [10] was 0.7%, the Activity [37] was 3.01 mol% and the Activity [15] was “inactive”. The Activity [35] was 0.87 mol%, the Activity [17] was 2.2% and the Activity [18] was 0.32 mol%. The Activity [20] was “Active”, the fold change (FC) [21] was 35 and the Activity [23] was -21.3%. The Activity [36] was 36.3 mol%, the Activity [24] was -11.6% and the Activity [38] was 11.34 mol%. It also gave an Activity [25] of 0.06 mol%.
In the case of `CCCCCCCCCCCCCCSCC(=O)OC[C@H](COP(=O)([O-])OCC[N+](C)(C)C)OC(=O)CSCCCCCCCCCCCCCC` [PHOSPHATIDYLCHOLINE], the Activity [26] is reported as 12.71 mol%, the Activity [27] is reported as 13.31 mol% and the Activity [1] is reported as “inactive”. The Activity [28] was 7.3 mol%, the Activity [3] was “inactive” and the Activity [4] was “Non-toxic”. For the same molecule, the Activity [29] was 39.28 mol%, the Activity [6] was “Non-toxic” and the Activity [30] was 1.88 mol%. It also gave an Activity [31] of 6.98 mol%, an Activity [7] of 0.17 mol% and an Activity [32] of 35.14 mol%. For the same molecule, the Activity [33] was 37.48 mol%, the Activity [10] was -11.8% and the Activity [15] was “inactive”. For the same molecule, the Activity [35] was 1.95 mol%, the Activity [17] was -2.5% and the Activity [18] was 5.9 mol%. For the same molecule, the Activity [20] was “inactive”, the Activity [21] was “inactive” and the Activity [22] was 0.34 mol%. For the same molecule, the Activity [23] was -4.4%, the Activity [36] was 31.79 mol% and the Activity [24] was -8.8%. It also gave an Activity [25] of 5.5 mol%.

— ChEMBL document CHEMBL3763093, “The molecular structure of thio-ether fatty acids influences PPAR-dependent regulation of lipid metabolism” (Bioorg Med Chem, 2016)
